In ChEMBL document CHEMBL1141276, “Cytotoxic and Antihaptotactic beauvericin analogues from precursor-directed biosynthesis with the insect pathogen Beauveria bassiana ATCC 7159” (J Nat Prod, 2007) one finds IC50 and Ratio data, which are given here for seven compounds.

A short description of test [1]: Antihaptotactic activity in human PC-3M cells assessed as inhibition of cell migration by wound healing assay. The format is functional, cell-based. Summed up:
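Wound-healing (scratch) migration assay on a PC-3M monolayer, with the wound closure quantified. The result is the IC50 for inhibition of migration in µM, averaged from 2–4 independent experiments with 4 replicates each.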

A short description of test [2]: Cytotoxicity against human PC-3M cells by MTT assay. The format is functional, cell-based. Summed up: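 Tetrazolium (MTT) cytotoxicity assay on monolayers of the metastatic prostate cancer line PC-3M. The result is given as IC50 in µM, averaged from 2–4 independent experiments with 4 replicates each.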
A short description of test [3]: Ratio of cytotoxic IC50 to antihaptotactic IC50 in PC-3M cells. It is filed as functional, Homo sapiens. In outline:
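Index computed as the MTT cytotoxicity IC50 divided by the wound-healing antihaptotactic IC50. Both IC50s were measured in PC-3M cells, each averaged from 2–4 independent experiments with 4 replicates.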

Usually IC50 stands for the concentration needed to halve the response being measured. Turning to `CC[C@H]1OC(=O)[C@H](Cc2ccccc2)N(C)C(=O)[C@@H](CC)OC(=O)[C@H](Cc2ccccc2)N(C)C(=O)[C@@H](CC)OC(=O)[C@H](Cc2ccccc2)N(C)C1=O` [BEAUVERICIN G3], the IC50 in test [1] turned out to be 17.2 µM; in test [2], 16.3 µM. Besides, the Ratio in test [3] came to 0.9.
The corresponding values for `CC[C@H]1OC(=O)[C@H](Cc2ccccc2)N(C)C(=O)[C@@H](C(C)C)OC(=O)[C@H](Cc2ccccc2)N(C)C(=O)[C@@H](C(C)C)OC(=O)[C@H](Cc2ccccc2)N(C)C1=O` [BEAUVERICIN G1] are 3.8 µM, 5 µM and 1.3.
For `CC(C)[C@H]1OC(=O)[C@H](Cc2cccc(F)c2)N(C)C(=O)[C@@H](C(C)C)OC(=O)[C@H](Cc2cccc(F)c2)N(C)C(=O)[C@@H](C(C)C)OC(=O)[C@H](Cc2cccc(F)c2)N(C)C1=O` [BEAUVERICIN H3], in that order: 3.2 µM, 4.4 µM and 1.4.
The corresponding values for `CC(C)[C@H]1OC(=O)[C@H](Cc2cccc(F)c2)N(C)C(=O)[C@@H](C(C)C)OC(=O)[C@H](Cc2ccccc2)N(C)C(=O)[C@@H](C(C)C)OC(=O)[C@H](Cc2ccccc2)N(C)C1=O` [BEAUVERICIN H1] are 3.2 µM, 7.4 µM and 2.3.
With `CC(C)[C@H]1OC(=O)[C@H](Cc2cccc(F)c2)N(C)C(=O)[C@@H](C(C)C)OC(=O)[C@H](Cc2cccc(F)c2)N(C)C(=O)[C@@H](C(C)C)OC(=O)[C@H](Cc2ccccc2)N(C)C1=O` [BEAUVERICIN H2], the values for the IC50 in test [1] and in test [2] were 3.2 µM and 6.2 µM, respectively. In test [3], the Ratio is recorded as 1.9.
The corresponding values for `CC[C@H]1OC(=O)[C@H](Cc2ccccc2)N(C)C(=O)[C@@H](CC)OC(=O)[C@H](Cc2ccccc2)N(C)C(=O)[C@@H](C(C)C)OC(=O)[C@H](Cc2ccccc2)N(C)C1=O` [BEAUVERICIN G2] are 7.6 µM, 10.4 µM and 1.4.
As for `CC(C)[C@@H]1OC(=O)[C@@H](Cc2ccccc2)N(C)C(=O)[C@H](C(C)C)OC(=O)[C@@H](Cc2ccccc2)N(C)C(=O)[C@H](C(C)C)OC(=O)[C@@H](Cc2ccccc2)N(C)C1=O` [BEAUVERICIN], the IC50 in test [1] was 3.5 µM; in test [2], 8 µM. In addition, in test [3], the Ratio came to 2.3.
